Legend:
[1] = system: OS-33 osteosarcoma xenograft; test: PPTP in vivo xenograft testing, OS-33; design: species or system mice
RS4;11 cell line = test: DIMSCAN in vitro cytotoxicity testing, RS4; type: cell-based
Summary of the method: (§1)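 Test compound incubated with cells of a 24-line pediatric cancer panel for 96 h at 0.1 nM to 1 μM, then assessed by DIMSCAN. Relative IC50 (rIC50) derived per line. Panel comparison value is the panel rIC50 divided by the rIC50 of each cell line.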

EW5 Ewing xenograft = test: PPTP in vivo xenograft testing, EW5; design: species or system mice
CHLA-9 cell line = test: DIMSCAN in vitro cytotoxicity testing, CHLA-9; type: cell-based
Summary of the method: as §1

NB-EBc1 cell line = test: DIMSCAN in vitro cytotoxicity testing, NB-EBc1; type: cell-based
Summary of the method: as §1

BT-12 cell line = test: DIMSCAN in vitro cytotoxicity testing, BT-12; type: cell-based
Summary of the method: as §1

[2] = system: ALL-8 ALL T-cell xenograft; test: PPTP in vivo xenograft testing, ALL-8; design: species or system mice
[3] = system: Rh28 ALV rhabdomyosarcoma xenograft; test: PPTP in vivo xenograft testing, Rh28; design: species or system mice
[4] = 1 mg/kg IP Q4Dx3 repeated at Day 21

Q: For C=C1C[C@@H]2CC[C@@]34C[C@H]5O[C@H]6[C@@H](O3)[C@H]3O[C@H](CC[C@@H]3O[C@H]6[C@H]5O4)CC(=O)C[C@@H]3[C@@H](OC)[C@@H](C[C@H](O)CN)O[C@H]3C[C@H]3O[C@@H](CC[C@@H]1O2)C[C@@H](C)C3=C [Eribulin], which EFS activity ([1]; 1 mg/kg IP) is on record?
A: High (High activity requires: (a) an EFS T/C >2; (b) a significant difference in EFS distributions, and (c) a net reduction in median tumor volume for animals in the treated group at the end of treatment as compared to at treatment initiation)

Q: What about the Response activity ([1]; 1 mg/kg IP) of the same compound?
A: High (A high level of activity is indicated by a score of 6 or more)

Q: And the T/C volume activity ([1]; 1 mg/kg IP)?
A: Int (Intermediate activity = T/C ≤0.45 but >0.15)

Q: What about the “EFS T/C” value [1, 4] of the same compound?
A: >2.7

Q: And the “Median final RTV (CD45%)” value [1, 4]?
A: 0.2

Q: What about the “Tumor volume T/C” value ([1]; 1 mg/kg IP, Day 21 or earlier) of the same compound?
A: 0.24

Q: What about the IC50 (RS4;11 cell line; Homo sapiens, RS4-11, 96 h, read-out: rIC50) of the same compound?
A: < 0.1 nM

Q: And the “Panel rIC50/Line rIC50” value (RS4;11 cell line; RS4;11)?
A: >2.74

Q: What about the Relative in/out% (RS4;11 cell line; RS4;11) of the same compound?
A: −99%

Q: And the “Ymin % (observed)” value (RS4;11 cell line; RS4;11)?
A: 0.22%

Q: What about the EFS activity (EW5 Ewing xenograft; 1 mg/kg IP) of the same compound?
A: Int (Intermediate activity = criteria (a) and (b) above, but not having a net reduction in median tumor volume for treated animals at the end of the study)

Q: What about the Response activity (EW5 Ewing xenograft; 1 mg/kg IP) of the same compound?
A: Int (intermediate activity by a score of ≥2 but <6)

Q: What about the T/C volume activity (EW5 Ewing xenograft; 1 mg/kg IP) of the same compound?
A: High (High activity = T/C ≤0.15)

Q: What about the “EFS T/C” value (EW5 Ewing xenograft; [4]) of the same compound?
A: 3.3

Q: And the “Median final RTV (CD45%)” value (EW5 Ewing xenograft; [4])?
A: >4

Q: What about the Time to event (EW5 Ewing xenograft; [4]) of the same compound?
A: 41.3

Q: And the “Tumor volume T/C” value (EW5 Ewing xenograft; 1 mg/kg IP, Day 21 or earlier)?
A: 0.13

Q: And the IC50 (CHLA-9 cell line; 96 h, read-out: rIC50)?
A: 0.16 nM

Q: And the “Panel rIC50/Line rIC50” value (CHLA-9 cell line; CHLA-9)?
A: 1.68

Q: What about the Relative in/out% (CHLA-9 cell line; CHLA-9) of the same compound?
A: −49%

Q: And the “Ymin % (observed)” value (CHLA-9 cell line; CHLA-9)?
A: 1.82%

Q: What about the IC50 (NB-EBc1 cell line; 96 h, read-out: rIC50) of the same compound?
A: 14.8 nM

Q: And the “Panel rIC50/Line rIC50” value (NB-EBc1 cell line; NB-EBc1)?
A: 0.02

Q: What about the Relative in/out% (NB-EBc1 cell line; NB-EBc1) of the same compound?
A: −92%

Q: What about the “Ymin % (observed)” value (NB-EBc1 cell line; NB-EBc1) of the same compound?
A: 1.76%

Q: What about the “Panel rIC50/Line rIC50” value (BT-12 cell line; BT-12) of the same compound?
A: 1.83

Q: What about the Relative in/out% (BT-12 cell line; BT-12) of the same compound?
A: −74%

Q: What about the “Ymin % (observed)” value (BT-12 cell line; BT-12) of the same compound?
A: 2.12%

Q: What about the IC50 (BT-12 cell line; Homo sapiens, BT-12, 96 h, read-out: rIC50) of the same compound?
A: 0.15 nM

Q: What about the EFS activity ([2]; 1.5 mg/kg IP) of the same compound?
A: High (High activity requires: (a) an EFS T/C >2; (b) a significant difference in EFS distributions, and (c) a net reduction in median tumor volume for animals in the treated group at the end of treatment as compared to at treatment initiation)

Q: And the Response activity ([2]; 1.5 mg/kg IP)?
A: High (A high level of activity is indicated by a score of 6 or more)

Q: And the “EFS T/C” value ([2]; 1.5 mg/kg IP Q4Dx3 repeated at Day 21)?
A: >7.9

Q: And the “Median final RTV (CD45%)” value ([2]; CD45%, 1.5 mg/kg IP)?
A: 0.0%

Q: And the EFS activity ([3]; 1 mg/kg IP)?
A: High (High activity requires: (a) an EFS T/C >2; (b) a significant difference in EFS distributions, and (c) a net reduction in median tumor volume for animals in the treated group at the end of treatment as compared to at treatment initiation)

Q: And the Response activity ([3]; 1 mg/kg IP)?
A: High (A high level of activity is indicated by a score of 6 or more)

Q: What about the T/C volume activity ([3]; 1 mg/kg IP) of the same compound?
A: Int (Intermediate activity = T/C ≤0.45 but >0.15)

Q: And the “EFS T/C” value [3, 4]?
A: >2.4

Q: And the “Median final RTV (CD45%)” value [3, 4]?
A: 0.0

Q: And the “Tumor volume T/C” value ([3]; 1 mg/kg IP, Day 21 or earlier)?
A: 0.29

— publication PMC4263960 (Pediatric blood & cancer, 2013)
